Values after ≈ are worked out from the molar mass of the structure shown.
Tests used:
Type in all cases: functional
[1] = test system: Mycolicibacterium smegmatis; test: Anti-tubercular activity against Mycobacterium smegmatis MC2 155 ATCC 700084 after 3 days by microdilution method; conditions: MC2 155 ATCC 700084, 72 h
Summary of the method: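 M. smegmatis mc2155 grown in MB7H9 + 10% OADC at 37 °C with shaking to OD600 0.8. Inoculum set to 0.5 McFarland, diluted 1:100, and mixed 1:1 with two-fold serial dilutions in MB7H9. Plates incubated 3 days at 37 °C with growth and sterility controls. MIC taken as the lowest concentration with no visible growth.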

[2] = test system: Mycobacterium tuberculosis; test: Antibacterial activity against Mycobacterium tuberculosis H37Rv ATCC 27294T assessed as isoniazid MIC at 256 ug/ml after 7 days by microdilution checkerboard assay; conditions: 168 h
Summary of the method: (§1)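 Two-dimensional checkerboard in H37Rv at 10^5 CFU/ml in MB7H9/OADC. Partner drug (amikacin, EtBr, isoniazid, ofloxacin or rifampin) two-fold serially diluted across columns 3-11. Test compound two-fold serially diluted down rows 2-6. Plates incubated 7 days at 37 °C, then MTT added overnight. […] Run in triplicate.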

[3] = test system: Mycobacterium tuberculosis; test: Antibacterial activity against Mycobacterium tuberculosis H37Rv ATCC 27294T assessed as ethidium bromide MIC at 256 ug/ml after 7 days by microdilution checkerboard assay; conditions: 168 h; summary of the method: as §1
[4] = test system: Mycobacterium tuberculosis; test: Antibacterial activity against Mycobacterium tuberculosis H37Rv ATCC 27294T assessed as ethidium bromide MIC at 128 ug/ml after 7 days by microdilution checkerboard assay; conditions: 168 h; summary of the method: as §1
[5] = test system: Mycobacterium tuberculosis; test: Antibacterial activity against Mycobacterium tuberculosis H37Rv ATCC 27294T assessed as ofloxacin MIC at 32 ug/ml after 7 days by microdilution checkerboard assay; conditions: 168 h; summary of the method: as §1
[6] = test system: Mycobacterium tuberculosis; test: Antibacterial activity against Mycobacterium tuberculosis H37Rv ATCC 27294T assessed as ofloxacin MIC at 4 ug/ml after 7 days by microdilution checkerboard assay; conditions: 168 h; summary of the method: as §1
[7] = test system: Mycobacterium tuberculosis; test: Antibacterial activity against Mycobacterium tuberculosis H37Rv ATCC 27294T assessed as ofloxacin MIC at 8 ug/ml after 7 days by microdilution checkerboard assay; conditions: 168 h; summary of the method: as §1
[8] = test system: Mycobacterium tuberculosis; test: Antibacterial activity against Mycobacterium tuberculosis H37Rv ATCC 27294T assessed as ofloxacin MIC at 16 ug/ml after 7 days by microdilution checkerboard assay; conditions: 168 h; summary of the method: as §1
[9] = test system: Mycobacterium tuberculosis; test: Antibacterial activity against Mycobacterium tuberculosis H37Rv ATCC 27294T assessed as amikacin MIC at 4 ug/ml after 7 days by microdilution checkerboard assay; conditions: 168 h; summary of the method: as §1
[10] = test system: Mycobacterium tuberculosis; test: Anti-tubercular activity against Mycobacterium tuberculosis H37Rv ATCC 27294T after 7 days by mircodilution method; conditions: 168 h
Summary of the method: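 H37Rv grown static in MB7H9 + 10% OADC at 37 °C to OD600 0.8, then diluted to about 10^5 cells/ml. Mixed 1:1 with two-fold serial dilutions in MB7H9/OADC and incubated 7 days at 37 °C. MTT added to final 2.5% and plates incubated overnight. MIC is the lowest concentration with no colour change. Run in triplicate.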

[11] = test system: Mycobacterium tuberculosis; test: Antibacterial activity against Mycobacterium tuberculosis H37Rv ATCC 27294T assessed as rifampin MIC at 256 ug/ml after 7 days by microdilution checkerboard assay; conditions: 168 h
Summary of the method: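 M. tuberculosis H37Rv grown in MB7H9 + 10% OADC at 37 °C to OD600 0.8; plates inoculated at 10^5 CFU/ml. Rifampicin two-fold serially diluted across columns, test compound two-fold diluted down rows (two-dimensional checkerboard). Sealed, 37 °C for seven days, then MTT added and incubated overnight. MIC read as no colour change. Triplicate.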

## COc1ccc(CCN(C)CCCC(C#N)(c2ccc(OC)c(OC)c2)C(C)C)cc1OC (stereo unspecified)
[1]
  MIC: 776 µg/mL (≈ 1710 µM)
[2]
  MIC: 0.0125 µg/mL
[3]
  MIC: 0.781 µg/mL
[4]
  MIC: 3.12 µg/mL
[5]
  MIC: 2 µg/mL
[6]
  MIC: 2 µg/mL
[7]
  MIC: 2 µg/mL
[8]
  MIC: 2 µg/mL
[9]
  MIC: 2 µg/mL
[10]
  MIC: 128 µg/mL (≈ 282 µM)
[11]
  MIC: 0.125 µg/mL
